According to ChEMBL document CHEMBL4145471, “New 1,5 and 2,5-disubstituted tetrazoles-dependent activity towards surface barrier of Candida albicans” (Eur J Med Chem, 2018):
One block for each molecule: values may come before it.

Tests used:
Candida albicans [1] = assay: Antifungal activity against Candida albicans ATCC 90028 assessed as metabolic activity at 40 ug/ml after 48 hrs in presence of 80 ug/ml fluconazol by XTT assay relative to control
Candida albicans [2] = assay: Synergistic antifungal activity against Candida albicans ATCC 90028 at 10 ug/ml after 48 hrs in presence of 1.25 ug/ml fluconazol by checkerboard assay relative to control; assay type: functional
In short: (§1)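 Checkerboard per M27-A3 against ATCC 90028: fluconazole at 80–1.25 µg/mL horizontally and partner compound at 80–1.25 µg/mL vertically, 100 µL yeast inoculum per well, 35°C for 48 h. After 48 h, metabolic activity was measured by XTT reduction at 475 nm (660 nm reference) relative to untreated growth control. FIC index is the sum of the FICs; <1 was defined as synergism and >1 as antagonism.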

Candida albicans [3] = assay: Synergistic antifungal activity against Candida albicans ATCC 90028 at 20 ug/ml after 48 hrs in presence of 40 ug/ml fluconazol by checkerboard assay relative to control; assay type: functional
In short: (§2)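 Checkerboard in C. albicans ATCC 90028, inoculum prepared per CLSI M27-A3 in RPMI. Fluconazole serially diluted 80-1.25 µg/mL across the plate against the partner compound at 80-1.25 µg/mL final. Incubated 48 h at 35°C. Metabolic activity read by XTT reduction at 475 nm (660 nm reference), given as % of the untreated growth control.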

Candida albicans [4] = assay: Synergistic antifungal activity against Candida albicans ATCC 90028 at 80 ug/ml after 48 hrs in presence of 2.5 ug/ml fluconazol by checkerboard assay relative to control; assay type: functional
In short: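 Checkerboard microdilution (M27-A3) on C. albicans ATCC 90028 in RPMI 1640: fluconazole (80-1.25 µg/mL) crossed with tetrazole (80-1.25 µg/mL final), incubated at 35°C for 48 h. Growth by OD405 at 18 and 48 h, endpoint taken as 100% inhibition. FIC index = sum of the two agents' FICs; <1 synergism, >1 antagonism.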

Candida albicans [5] = assay: Antifungal activity against Candida albicans ATCC 90028 assessed as metabolic activity at 80 ug/ml after 48 hrs in presence of 80 ug/ml fluconazol by XTT assay relative to control; conditions: ATCC 90028, 48 h
Candida albicans [6] = assay: Antifungal activity against Candida albicans ATCC 90028 assessed as metabolic activity at 40 ug/ml after 48 hrs in presence of 40 ug/ml fluconazol by XTT assay relative to control; conditions: ATCC 90028, 48 h
Candida albicans [7] = assay: Antifungal activity against Candida albicans ATCC 90028 assessed as metabolic activity at 10 ug/ml after 48 hrs in presence of 80 ug/ml fluconazol by XTT assay relative to control
Candida albicans [8] = assay: Antifungal activity against Candida albicans ATCC 90028 assessed as inhibition of metabolic activity at 10 ug/ml after 48 hrs in presence of 5 ug/ml fluconazol by XTT assay relative to control; assay type: functional; conditions: values are per cent of control
In short: (§3)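 Checkerboard against strain ATCC 90028, inoculum per M27-A3: fluconazole 80-1.25 µg/mL on one axis, tetrazole 80-1.25 µg/mL on the other. Plates at 35°C for 48 h, then XTT metabolic reduction read at 475 nm (660 nm reference). Activity is the drop in mean absorbance against untreated growth control. FICs and their summed FIC index are taken at 50% reduction in metabolic activity.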

Candida albicans [9] = assay: Synergistic antifungal activity against Candida albicans ATCC 90028 at 1.25 ug/ml after 48 hrs in presence of 20 ug/ml fluconazol by checkerboard assay relative to control; assay type: functional
In short: as §1

Candida albicans [10] = assay: Antifungal activity against Candida albicans ATCC 90028 assessed as inhibition of metabolic activity at 5 ug/ml after 48 hrs in presence of 5 ug/ml fluconazol by XTT assay relative to control; assay type: functional; conditions: ATCC 90028, 48 h, values are per cent of control
In short: as §3

Candida albicans [11] = assay: Antifungal activity against Candida albicans ATCC 90028 assessed as inhibition of metabolic activity at 5 ug/ml after 48 hrs in presence of 40 ug/ml fluconazol by XTT assay relative to control; assay type: functional; conditions: values are per cent of control
In short: as §3

Candida albicans [12] = assay: Antifungal activity against Candida albicans ATCC 90028 at 0.25 ug/ml after 48 hrs relative to control; assay type: functional
In short: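 Fluconazole (water stock, diluted in RPMI 1640) tested by CLSI M27-A3 broth microdilution against C. albicans ATCC 90028. Inoculum 1.8×10^3 cells/mL in RPMI 1640 buffered with MOPS, pH 7.0. Incubation at 35°C without agitation, read at 18 and 48 h. Growth by OD405 and visually; inhibition % calculated against solvent growth-control wells after subtracting sterility-control wells.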

Candida albicans [13] = assay: Antifungal activity against Candida albicans ATCC 90028 after 48 hrs in presence of fluconazol by XTT assay; assay type: functional; conditions: ATCC 90028, 48 h
In short: as §3

Candida albicans [14] = assay: Antifungal activity against Candida albicans ATCC 90028 at 0.0625 ug/ml after 48 hrs relative to control; assay type: functional
In short: (§4)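 Planktonic broth microdilution per M27-A3 in MOPS-buffered RPMI 1640 (pH 7.0), final inoculum 1.8×10^3 cells/mL, compounds 0.0313–16 µg/mL from 1600 µg/mL stocks in ethanol or DMSO. Incubated at 35°C without agitation; OD405 read at 18 and 48 h. % inhibition was derived from test, sterility (no inoculum) and solvent growth-control wells. Amphotericin B at 0.5 µg/mL served as the 100% control.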

Candida albicans [15] = assay: Synergistic antifungal activity against Candida albicans ATCC 90028 at 80 ug/ml after 48 hrs in presence of 80 ug/ml fluconazol by checkerboard assay relative to control; assay type: functional; conditions: ATCC 90028, 48 h, read-out: GI
In short: as §2

Candida albicans [16] = assay: Antifungal activity against Candida albicans ATCC 90028 assessed as metabolic activity at 40 ug/ml after 48 hrs in presence of 2.5 ug/ml fluconazol by XTT assay relative to control
Candida albicans [17] = assay: Antifungal activity against Candida albicans ATCC 90028 at 16 ug/ml after 48 hrs relative to control; assay type: functional
In short: as §4

Candida albicans [18] = assay: Antifungal activity against Candida albicans ATCC 90028 at 8 ug/ml after 48 hrs relative to control; assay type: functional
In short: as §4

Candida albicans [19] = assay: Antifungal activity against Candida albicans ATCC 90028 assessed as inhibition of metabolic activity at 1.25 ug/ml after 48 hrs in presence of 20 ug/ml fluconazol by XTT assay relative to control; assay type: functional; conditions: values are per cent of control
In short: as §3

Candida albicans [20] = assay: Antifungal activity against Candida albicans ATCC 90028 assessed as inhibition of metabolic activity at 5 ug/ml after 48 hrs in presence of 80 ug/ml fluconazol by XTT assay relative to control; assay type: functional; conditions: values are per cent of control
In short: as §3

Candida albicans [21] = assay: Antifungal activity against Candida albicans ATCC 90028 at 2 ug/ml after 48 hrs relative to control; assay type: functional
In short: as §4

Structure (SMILES): ClCCCn1nnnc1-c1ccccc1Cl
Metabolic activity (Candida albicans [1]): 63.62%
growth inhibition (GI) (Candida albicans [2]): 99.86%
growth inhibition (GI) (Candida albicans [3]): 99.34%
growth inhibition (GI) (Candida albicans [4]): 99.67%
Metabolic activity at 80 µg/mL (Candida albicans [5]): 53.2%
Metabolic activity at 40 µg/mL (Candida albicans [6]): 100%
Metabolic activity (Candida albicans [7]): 80.34%
residual activity (Candida albicans [8]): 100%
growth inhibition (GI) (Candida albicans [9]): 99.58%
residual activity at 5 µg/mL (Candida albicans [10]): 100%
residual activity (Candida albicans [11]): 86.34%
Activity (Candida albicans [12]): 99.62%
MIC (Candida albicans [13]): 80 µg/mL
Activity (Candida albicans [14]): 99.34%
inhibition of growth at 80 µg/mL (Candida albicans [15]): 99.8%
Metabolic activity (Candida albicans [16]): 75.66%
Activity (Candida albicans [17]): 99.39%
Activity (Candida albicans [18]): 99.06%
residual activity (Candida albicans [19]): 60.65%
residual activity (Candida albicans [20]): 77.27%
Activity (Candida albicans [21]): 99.14%

MIC (Candida albicans [13]): 20 µg/mL
Structure (SMILES): Cc1ccc(-c2nnn(CCCN3CCOCC3)n2)cc1
Metabolic activity (Candida albicans [1]): 66.33%
growth inhibition (GI) (Candida albicans [2]): 97.81%
growth inhibition (GI) (Candida albicans [3]): 98.99%
growth inhibition (GI) (Candida albicans [4]): 99.54%
Metabolic activity at 80 µg/mL (Candida albicans [5]): 73.4%
Metabolic activity at 40 µg/mL (Candida albicans [6]): 95.3%
Metabolic activity (Candida albicans [7]): 89.3%
residual activity (Candida albicans [8]): 100%
growth inhibition (GI) (Candida albicans [9]): 99.46%
residual activity at 5 µg/mL (Candida albicans [10]): 100%
residual activity (Candida albicans [11]): 100%
Activity (Candida albicans [12]): 98.68%
Activity (Candida albicans [14]): 99.03%
inhibition of growth at 80 µg/mL (Candida albicans [15]): 99.5%
Metabolic activity (Candida albicans [16]): 26.03%
Activity (Candida albicans [17]): 99.44%
Activity (Candida albicans [18]): 99.39%
residual activity (Candida albicans [19]): 100%
residual activity (Candida albicans [20]): 88.19%
Activity (Candida albicans [21]): 98.3%

Structure (SMILES): CCOC(=O)CCn1nnc(-c2ccccc2)n1
Metabolic activity (Candida albicans [1]): 55.99%
growth inhibition (GI) (Candida albicans [2]): 99.72%
growth inhibition (GI) (Candida albicans [3]): 99.29%
growth inhibition (GI) (Candida albicans [4]): 99.77%
Metabolic activity at 80 µg/mL (Candida albicans [5]): 40%
Metabolic activity at 40 µg/mL (Candida albicans [6]): 100%
Metabolic activity (Candida albicans [7]): 77.26%
residual activity (Candida albicans [8]): 100%
growth inhibition (GI) (Candida albicans [9]): 99.65%
residual activity at 5 µg/mL (Candida albicans [10]): 100%
residual activity (Candida albicans [11]): 94.92%
Activity (Candida albicans [12]): 98.7%
MIC (Candida albicans [13]): 80 µg/mL
Activity (Candida albicans [14]): 99.12%
inhibition of growth at 80 µg/mL (Candida albicans [15]): 99.6%
Metabolic activity (Candida albicans [16]): 61.61%
Activity (Candida albicans [17]): 99.65%
Activity (Candida albicans [18]): 98.86%
residual activity (Candida albicans [19]): 62.2%
residual activity (Candida albicans [20]): 71.92%
Activity (Candida albicans [21]): 99.7%
